Assay results: ChEMBL document CHEMBL1146754, “Estrogen receptor ligands. Part 4: The SAR of the syn-dihydrobenzoxathiin SERAMs” (Bioorg Med Chem Lett, 2004)

Tests used:
[1] = target: T1, Estrogen receptor (Homo sapiens, UniProt P03372)
T1 sequence (P03372 whole entry): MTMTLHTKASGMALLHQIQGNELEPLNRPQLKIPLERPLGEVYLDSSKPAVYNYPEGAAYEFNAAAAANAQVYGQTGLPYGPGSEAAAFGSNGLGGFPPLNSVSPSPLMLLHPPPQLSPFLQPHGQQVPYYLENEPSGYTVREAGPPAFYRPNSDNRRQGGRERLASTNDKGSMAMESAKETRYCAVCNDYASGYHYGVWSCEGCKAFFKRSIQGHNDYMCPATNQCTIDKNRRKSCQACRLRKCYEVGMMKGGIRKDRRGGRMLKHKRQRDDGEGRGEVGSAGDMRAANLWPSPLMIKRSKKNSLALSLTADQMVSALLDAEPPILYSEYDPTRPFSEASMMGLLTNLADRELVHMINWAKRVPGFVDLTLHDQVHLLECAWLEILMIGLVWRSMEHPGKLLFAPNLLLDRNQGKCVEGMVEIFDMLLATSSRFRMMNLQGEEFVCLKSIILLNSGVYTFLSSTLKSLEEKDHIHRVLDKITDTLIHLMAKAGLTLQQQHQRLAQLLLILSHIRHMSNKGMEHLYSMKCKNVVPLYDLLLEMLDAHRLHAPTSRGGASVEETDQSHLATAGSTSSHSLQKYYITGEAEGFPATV

[2] = target: T2, Estrogen receptor beta (Homo sapiens, UniProt Q92731)
[3] = target: T1, Estrogen receptor; assay: Potency in cellular transactivation assay utilizing HEK293 cells stably co-transfected with human estrogen receptor alpha and the alkaline phosphatase reporter gene.; format: functional, cell-based
[4] = target: T2, Estrogen receptor beta; assay: Potency in cellular transactivation assay utilizing HEK293 cells stably co-transfected with human estrogen receptor beta and the alkaline phosphatase reporter gene; format: functional, cell-based
[5] = target: T3, Estrogen receptor (Rattus norvegicus) (UniProt P06211+Q62986); settings: at 1 mg/kg
[6] = target: T3, Estrogen receptor (Rattus norvegicus); settings: at 1 mg/kg; remark: listed apart in the source
[7] = (§1) Plasma clearance of the compound in female Sprague-Dawley rats; format: ADME, organism-based; settings: female, Sprague-Dawley, rat, plasma
Procedure, shortened: (§2)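 Female Sprague–Dawley rats were dosed intravenously at 1 mpk (n = 2) and orally at 2 mpk (n = 3) for pharmacokinetic evaluation.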

[8] = (§3) Bioavailability in rat (Sprague-Dawley) (female); format: ADME, organism-based; settings: female, Sprague-Dawley, in vivo
Procedure, shortened: as §2

[9] = (§4) Half life period in female Sprague-Dawley rats; format: ADME, organism-based; settings: female, Sprague-Dawley, rat, in vivo
Procedure, shortened: as §2

[10] = organism: Rattus norvegicus; assay: as §1; format: ADME, organism-based; settings: in vivo
Procedure, shortened: as §2

[11] = organism: Rattus norvegicus; assay: as §3; format: ADME, organism-based; settings: in vivo
Procedure, shortened: as §2

[12] = organism: Rattus norvegicus; assay: as §4; format: ADME, organism-based; settings: in vivo
Procedure, shortened: as §2
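Throughout, for Antagonism: Read-out is rat uterine weight, with subcutaneous dosing.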
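Throughout, for Estrogenic effect: intrinsic estrogenic activity read out as rat uterine weight after subcutaneous administration.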

T2 sequence (Q92731 whole entry): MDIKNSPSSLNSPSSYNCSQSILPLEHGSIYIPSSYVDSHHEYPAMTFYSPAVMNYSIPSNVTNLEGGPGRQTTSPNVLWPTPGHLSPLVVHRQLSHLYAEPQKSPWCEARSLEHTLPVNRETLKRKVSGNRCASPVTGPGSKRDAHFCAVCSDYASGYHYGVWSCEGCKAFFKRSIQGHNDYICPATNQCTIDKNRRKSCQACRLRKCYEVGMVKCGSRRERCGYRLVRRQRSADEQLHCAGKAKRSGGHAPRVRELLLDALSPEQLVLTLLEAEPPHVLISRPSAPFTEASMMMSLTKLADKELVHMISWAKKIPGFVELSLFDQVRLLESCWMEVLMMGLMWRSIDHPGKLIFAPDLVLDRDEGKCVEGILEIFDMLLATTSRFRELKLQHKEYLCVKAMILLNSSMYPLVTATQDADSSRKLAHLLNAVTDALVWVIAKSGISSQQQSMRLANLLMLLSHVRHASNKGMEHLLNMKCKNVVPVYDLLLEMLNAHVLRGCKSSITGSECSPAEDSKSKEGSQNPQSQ

| Compound | IC50 [1] | IC50 [2] | IC50 [3] | IC50 [4] | Antagonism [5] | Estrogenic effect [6] | clearance [7] | bioavailability [8] | half-life [9] | CL [10] | F [11] | T1/2 [12] |
| --- | --- | --- | --- | --- | --- | --- | --- | --- | --- | --- | --- | --- |
| CCc1cc(O)cc2c1S[C@@H](c1ccc(O)cc1)[C@@H](c1ccc(OCCN3CCCCC3)cc1)O2 | 53.3 nM | 185 nM | 342 nM | 1460 nM |  |  |  |  |  |  |  |  |
| CN(C)CCOc1ccc([C@@H]2Oc3ccc(O)cc3S[C@@H]2c2cccc(O)c2)cc1 | 1.4 nM | 129 nM | 2.3 nM | 7.3 nM | 34% | 69% |  |  |  |  |  |  |
| Oc1ccc([C@@H]2Sc3cc(O)cc(Cl)c3O[C@@H]2c2ccc(OCCN3CCCCC3)cc2)cc1 | 5.3 nM | 105 nM | 25.4 nM | 1010 nM |  |  |  |  |  |  |  |  |
| Oc1ccc([C@@H]2Sc3cc(O)ccc3O[C@@H]2c2ccc(OCCN3CCCCC3)cc2)cc1 (stereo in doubt; 11) |  |  |  |  | 77% | 5% |  |  |  |  |  |  |
| Oc1ccc2c(c1)SC(c1ccccc1)C(c1ccc(OCCN3CCCCC3)cc1)O2 (stereo not given) | 11.9 nM | 300 nM |  |  |  |  |  |  |  |  |  |  |
| Cc1cc(O)cc2c1S[C@@H](c1ccc(O)cc1)[C@@H](c1ccc(OCCN3CCCCC3)cc1)O2 | 2 nM | 46.2 nM | 5.5 nM | 200 nM |  |  | 51 mL/min/kg | 6% | 2.7 h |  |  |  |
| Oc1cccc(C2Sc3cc(O)ccc3OC2c2ccc(OCCN3CCCCC3)cc2)c1 (stereo not given) | 3 nM | 250 nM | 3.6 nM | 245 nM | 90% | 16% |  |  |  |  |  |  |
| Cc1cc(O)cc2c1O[C@H](c1ccc(OCCN3CCCCC3)cc1)[C@H](c1ccc(O)cc1)S2 | 5.3 nM | 343 nM | 22.6 nM | 690 nM | -4% | 12% |  |  |  |  |  |  |
| Oc1ccc2c(c1)SC(c1ccc(F)cc1)C(c1ccc(OCCN3CCCCC3)cc1)O2 (stereo not given) | 3.8 nM | 66.6 nM | 94 nM | 1550 nM | 9.5% | 5% |  |  |  |  |  |  |
| Oc1ccc([C@@H]2Sc3cc(O)c(F)cc3O[C@@H]2c2ccc(OCCN3CCCCC3)cc2)cc1 | 13.5 nM | 413 nM |  |  | 53% | 13% |  |  |  |  |  |  |
| Oc1ccc([C@@H]2Sc3c(ccc(O)c3F)O[C@@H]2c2ccc(OCCN3CCCCC3)cc2)cc1 | 0.8 nM | 13.2 nM | 2.5 nM | 177 nM | 76% | 7% | 16 mL/min/kg | 22% | 2.4 h |  |  |  |
| CC1CCN(CCOc2ccc([C@@H]3Oc4ccc(O)cc4S[C@@H]3c3cccc(O)c3)cc2)CC1 | 0.8 nM | 109 nM | 4 nM | 132 nM | 59% | 29% |  |  |  |  |  |  |
| Oc1ccc([C@@H]2Sc3ccc(O)cc3O[C@@H]2c2ccc(OCCN3CCCCC3)cc2)cc1 | 1.8 nM | 44.4 nM | 5 nM | 239 nM | 67% | 1% | 154 mL/min/kg | 0% | 2.2 h |  |  |  |
| Oc1ccc([C@@H]2Sc3cc(O)c(Cl)cc3O[C@@H]2c2ccc(OCCN3CCCCC3)cc2)cc1 | 5.4 nM | 73 nM | 14.8 nM | 2370 nM | 36% | 38% |  |  |  |  |  |  |
| Oc1ccc([C@@H]2Sc3cc(Cl)c(O)cc3O[C@@H]2c2ccc(OCCN3CCCCC3)cc2)cc1 | 23.1 nM | 520 nM | 61 nM | 3020 nM |  |  |  |  |  |  |  |  |
| Oc1cccc([C@H]2Sc3cc(O)ccc3O[C@H]2c2ccc(OCCNC3CCCCCC3)cc2)c1 | 1.2 nM | 103 nM | 3.5 nM | 67 nM | 57% | 22% |  |  |  |  |  |  |
| Oc1ccc([C@@H]2Sc3cc(O)ccc3O[C@@H]2c2ccc(OCCN3CCCCC3)cc2)cc1 (stereo in doubt; 11L) |  |  |  |  |  |  |  |  |  | 31 mL/min/kg | 10% | 1.6 h |
